# Measurements published in paper PMC4945769 (British Journal of Pharmacology, 2016).
# Tests used:
# PK studies in the rat = assay type: in vivo; settings: Sprague Dawley, plasma, intravenous, 1 mg·kg^−1
# Procedure, shortened: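 Male Sprague Dawley rats were given test compound at 1 mg·kg−1 IV or 3 mg·kg−1 orally; dose was set by syringe weight difference. Serial tail-vein blood was taken from 2 to 1440 min and centrifuged at 4°C. Plasma was stored at −20°C and then quantified by LC–MS/MS against calibration curves in control rat plasma. Parameters were derived by non-compartmental analysis.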
# NSP activity = assay: Pharmacokinetic/pharmacodynamic modelling of NSP activity in rat; assay type: in vivo
# Procedure, shortened: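 Rat NSP activity time courses were fitted with an indirect response model: production rate kin scaled by uninhibited DPP1 fraction 1 − C/(IC50 + C), loss rate kout, baseline taken as 100%. IC50 was the in vitro cell potency corrected for plasma protein binding. Exposure was simulated with a one-compartment PK model. kout was fitted to blood data from the onset study and bone marrow data from the recovery study.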
# cathepsin G (CatG) = assay: Onset studies: CatG activity in rat blood and bone marrow lysates; assay type: in vivo; settings: two onset studies, small assay window
# Procedure, shortened: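 Male Sprague Dawley rats (200–400 g) were dosed orally twice daily, 3.6 mg·kg−1 in the morning and 10.7 mg·kg−1 8 h later, for 5–14 days (onset 1) or 1–8 days (onset 2). Vehicle was 0.1 M citrate buffer, pH 3.0. Blood and femoral marrow cells were lysed at 10^8 cells mL−1 in Triton X-100 buffer. Lysates were incubated 15 min, then given N-succinyl-Ala-Ala-Pro-Phe-pNA and read by absorbance at 405 nm for 90–120 min. Initial rate was taken from the linear range.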
# neutrophil elastase (NE) = assay: Onset studies: NE activity in rat blood and bone marrow lysates; assay type: in vivo; settings: onset 1 (14 day study), bone marrow
# Procedure, shortened: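 Rats were dosed orally twice daily with test compound, 3.6 mg·kg−1 and then 10.7 mg·kg−1 8 h later, against citrate buffer pH 3.0 vehicle. Onset 1 ran 5, 8, 10, 12 or 14 days. Femurs were taken under isoflurane 2 h after the last dose. Marrow leukocytes were lysed on ice at 10^8 cells mL−1. Lysates received Methoxysuccinyl-Ala-Ala-Pro-Val-AMC and were read by fluorescence (ex 350–380, em 450–460 nm) for up to 60 min. Initial rate came from the linear range.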
# DPP1 = DPP1 (Homo sapiens, UniProt P53634); assay: DPP1 activity cell assay; assay type: cell-based; settings: read-out: DPP1 IC50, corrected for PPB; in vitro potency corrected for rat PPB
# proteinase 3 (PR3) = assay: Onset studies: PR3 activity in rat blood and bone marrow lysates; assay type: in vivo; settings: onset 1 (14 day study), bone marrow
# Procedure, shortened: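 Male Sprague Dawley rats received test compound orally twice daily, 3.6 and 10.7 mg·kg−1 8 h apart, for up to 14 days. Vehicle was citrate buffer pH 3.0. Blood and femoral marrow lysates (10^8 cells mL−1, Triton X-100) were incubated 15 min, then given the 5-FAM/QXL520 quenched peptide substrate. Fluorescence (ex 320–490, em 405–520 nm) was followed up to 60 min. Initial rate came from the linear portion.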
# [1] = Plasma protein binding by equilibrium dialysis, rat plasma; assay type: in vitro ADME; settings: 10 μM, 18 h at 37°C, mean, n of at least 3
# Procedure, shortened: (§1)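 Test compound at 10 μM final was added to plasma and dialysed against buffer across a 5 kD membrane in a rotating unit for 18 h at 37°C. Buffer and plasma-side aliquots were quenched in methanol and measured by LC–MS/MS. Free fraction is the mean of at least three studies.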
# [2] = Prediction of human PK for AZ2; settings: predicted
# [3] = Plasma protein binding by equilibrium dialysis, human plasma; assay type: in vitro ADME; settings: 10 μM, 18 h at 37°C, mean, n of at least 3
# Procedure, shortened: as §1
clearance (PK studies in the rat) [mL/min],IC50 (DPP1) [nM],PPB (%free) [1] [%free],CL [2] [L/h],PPB (%free) [3] [%free],SMILES,maximum reduction in protease activity in blood (NSP activity; onset studies),effect on CatG activity (cathepsin G (CatG)),days of treatment to reach maximum reduction in NE activity (neutrophil elastase (NE)) [days],days of treatment to reach maximum reduction in PR3 activity (proteinase 3 (PR3)) [days],maximum reduction in protease activity in bone marrow (NSP activity; recovery study) [%]
6.67,140,4.1,–,–,"N#Cc1ccc(-c2ccc(C[C@@H](C#N)NC(=O)[C@@H]3CCCCN3)cc2)cc1 [AZ1, (S)‐N‐((S)‐1‐cyano‐2‐(4′‐cyanobiphenyl‐4‐yl)ethyl)piperidine‐2‐carboxamide]",about 75%,lack of effect,8,8,–
1.67,–,11,3.4,9.1,"N#Cc1ccc(-c2ccc(C[C@@H](C#N)NC(=O)C3(N)CCOCC3)cc2)cc1 [AZ2, (S)‐4‐amino‐N‐(1‐cyano‐2‐(4′‐cyanobiphenyl‐4‐yl)ethyl)tetrahydro‐2H‐pyran‐4‐carboxamide]",–,–,–,–,90
